Activity calls are given as the source filed them. The calls are words filed in the database; no cut-off is given here.
How the values were obtained:
[1] = target: Methylcytosine dioxygenase TET1 (Homo sapiens) (UniProt Q8NFU7); assay: Inhibition of recombinant human N-terminal FLAG-tagged TET1 (1418 to 2136 residues) expressed in baculovirus infected sf9 cells assessed as reduction in oxidation of methylated dsDNA at 100 uM after 2 hrs by chemiluminescence assay relative to control
Method in brief: (§1)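 ELISA of oxidation of methylated double-stranded DNA by recombinant human TET1 or TET2, inhibitor tested at 100 μM. N = 3, mean ± SEM; two-way ANOVA.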

[2] = target: Methylcytosine dioxygenase TET2 (Homo sapiens) (UniProt Q6N021); assay: Inhibition of recombinant human C-terminal His/N-terminal FLAG-tagged TET2 (1129 to 2002 residues) expressed in baculovirus infected sf9 cells assessed as reduction in oxidation of methylated dsDNA at 100 uM after 2 hrs by chemiluminescence assay relative to control; method in brief: as §1
Mus musculus = organism: Mus musculus; assay: Inhibition of TET in mouse HT22 cells assessed as reduction in global DNA 5-hmc level at 10 uM after 24 hrs by spectrophotometric method; type: cell-based
Method in brief: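 HT-22 immortalized mouse hippocampal neurons dosed at 10 μM in 1% DMSO for 24 h, then lysed; DNA extracted and 5hmC detected with a 5hmC-specific antibody, colorimetric read-out giving percent 5hmC of all cytosine species. Vehicle control; N = 6 biological replicates per group, mean ± SEM, one-way ANOVA.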

[3] = target: DNA (cytosine-5)-methyltransferase 3A (Homo sapiens) (UniProt Q9Y6K1); assay: Inhibition of DNMT3A (unknown origin) at 500 uM
DNA (cytosine-5)-methyltransferase 3A (Homo sapiens), sequence (Q9Y6K1 whole entry, looked up): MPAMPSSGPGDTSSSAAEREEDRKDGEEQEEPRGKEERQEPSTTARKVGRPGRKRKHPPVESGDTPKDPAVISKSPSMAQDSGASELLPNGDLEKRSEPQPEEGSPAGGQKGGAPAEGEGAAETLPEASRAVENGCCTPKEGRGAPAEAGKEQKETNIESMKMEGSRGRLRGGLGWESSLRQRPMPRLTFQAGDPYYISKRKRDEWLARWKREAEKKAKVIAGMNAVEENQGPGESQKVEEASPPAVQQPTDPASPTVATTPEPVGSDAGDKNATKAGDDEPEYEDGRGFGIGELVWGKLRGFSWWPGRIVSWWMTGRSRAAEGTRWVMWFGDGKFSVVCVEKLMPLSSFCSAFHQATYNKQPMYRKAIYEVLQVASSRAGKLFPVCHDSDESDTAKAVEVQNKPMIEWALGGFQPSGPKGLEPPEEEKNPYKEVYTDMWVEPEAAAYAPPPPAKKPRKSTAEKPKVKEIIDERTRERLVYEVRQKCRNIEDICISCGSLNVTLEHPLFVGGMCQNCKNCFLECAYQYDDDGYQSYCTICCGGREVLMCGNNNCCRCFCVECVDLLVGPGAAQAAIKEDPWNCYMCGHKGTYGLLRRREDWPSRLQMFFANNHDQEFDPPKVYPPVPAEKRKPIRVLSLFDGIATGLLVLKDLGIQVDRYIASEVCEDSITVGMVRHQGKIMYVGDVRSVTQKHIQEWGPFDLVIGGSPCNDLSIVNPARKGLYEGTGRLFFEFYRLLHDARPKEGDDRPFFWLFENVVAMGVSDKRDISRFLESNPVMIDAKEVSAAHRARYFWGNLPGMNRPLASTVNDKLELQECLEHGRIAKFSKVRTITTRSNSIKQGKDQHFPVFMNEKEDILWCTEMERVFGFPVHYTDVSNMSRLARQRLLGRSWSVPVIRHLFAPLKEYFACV

Methylcytosine dioxygenase TET1 (Homo sapiens), sequence (Q8NFU7 whole entry, the tested form may be a part): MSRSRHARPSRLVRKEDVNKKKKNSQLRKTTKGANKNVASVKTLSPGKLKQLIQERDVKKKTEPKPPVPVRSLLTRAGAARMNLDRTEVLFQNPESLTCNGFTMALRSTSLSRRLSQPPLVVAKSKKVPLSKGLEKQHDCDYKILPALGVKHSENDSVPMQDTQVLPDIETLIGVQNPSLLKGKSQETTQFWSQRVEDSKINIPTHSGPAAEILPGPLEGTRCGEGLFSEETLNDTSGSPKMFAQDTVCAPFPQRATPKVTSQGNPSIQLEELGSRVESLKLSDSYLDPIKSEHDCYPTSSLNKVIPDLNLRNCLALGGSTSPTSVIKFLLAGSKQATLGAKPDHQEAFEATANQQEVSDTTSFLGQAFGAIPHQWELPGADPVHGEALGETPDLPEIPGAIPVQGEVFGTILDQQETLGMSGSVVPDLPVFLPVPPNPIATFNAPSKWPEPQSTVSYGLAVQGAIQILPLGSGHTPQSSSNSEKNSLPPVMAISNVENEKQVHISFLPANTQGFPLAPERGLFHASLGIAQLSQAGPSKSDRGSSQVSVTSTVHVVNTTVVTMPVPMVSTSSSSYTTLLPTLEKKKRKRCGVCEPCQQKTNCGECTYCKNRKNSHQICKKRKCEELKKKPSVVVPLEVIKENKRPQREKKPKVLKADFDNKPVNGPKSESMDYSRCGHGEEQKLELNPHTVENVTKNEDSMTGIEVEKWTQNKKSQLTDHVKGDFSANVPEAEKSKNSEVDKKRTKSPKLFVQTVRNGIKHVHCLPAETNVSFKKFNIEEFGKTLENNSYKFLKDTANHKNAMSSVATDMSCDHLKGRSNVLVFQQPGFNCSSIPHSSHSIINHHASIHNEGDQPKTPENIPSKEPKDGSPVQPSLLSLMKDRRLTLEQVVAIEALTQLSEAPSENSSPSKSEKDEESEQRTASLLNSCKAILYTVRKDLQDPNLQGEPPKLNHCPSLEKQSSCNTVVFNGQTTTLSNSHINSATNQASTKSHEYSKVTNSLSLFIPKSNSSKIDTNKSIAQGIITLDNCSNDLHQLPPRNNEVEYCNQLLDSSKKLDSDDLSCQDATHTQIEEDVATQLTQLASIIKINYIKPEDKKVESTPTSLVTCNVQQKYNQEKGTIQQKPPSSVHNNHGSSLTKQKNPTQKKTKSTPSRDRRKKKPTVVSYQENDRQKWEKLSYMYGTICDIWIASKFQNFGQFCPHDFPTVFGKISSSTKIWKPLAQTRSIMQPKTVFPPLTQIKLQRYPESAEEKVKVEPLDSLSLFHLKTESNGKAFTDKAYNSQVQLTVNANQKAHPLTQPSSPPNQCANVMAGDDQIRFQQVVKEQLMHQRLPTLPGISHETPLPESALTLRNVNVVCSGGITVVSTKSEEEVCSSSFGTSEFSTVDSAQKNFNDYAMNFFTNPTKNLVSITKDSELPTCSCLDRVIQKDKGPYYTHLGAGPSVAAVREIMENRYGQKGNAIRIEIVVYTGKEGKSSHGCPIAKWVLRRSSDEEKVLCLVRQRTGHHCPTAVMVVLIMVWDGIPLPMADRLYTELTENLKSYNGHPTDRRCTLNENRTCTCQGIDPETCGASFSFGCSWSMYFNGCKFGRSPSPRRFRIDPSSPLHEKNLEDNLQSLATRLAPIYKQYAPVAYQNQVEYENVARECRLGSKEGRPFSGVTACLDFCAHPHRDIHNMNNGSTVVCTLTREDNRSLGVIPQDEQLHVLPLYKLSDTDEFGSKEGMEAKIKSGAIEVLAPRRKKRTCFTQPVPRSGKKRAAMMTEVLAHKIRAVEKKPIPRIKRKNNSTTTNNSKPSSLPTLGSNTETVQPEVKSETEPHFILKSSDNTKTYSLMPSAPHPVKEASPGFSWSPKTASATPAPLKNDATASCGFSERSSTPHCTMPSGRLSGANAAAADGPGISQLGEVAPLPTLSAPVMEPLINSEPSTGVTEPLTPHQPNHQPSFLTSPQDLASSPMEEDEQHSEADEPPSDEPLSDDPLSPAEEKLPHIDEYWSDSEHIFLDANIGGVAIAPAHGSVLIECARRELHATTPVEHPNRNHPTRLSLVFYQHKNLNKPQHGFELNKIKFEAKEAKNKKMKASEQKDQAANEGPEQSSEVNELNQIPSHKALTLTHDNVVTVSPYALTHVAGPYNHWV

Nc1ccn(-c2ccccc2)c(=O)n1
inhibition [1]: inactive | inhibition [2]: inactive

Nc1nc(=O)n(-c2ccccc2)cc1C(F)(F)F
inhibition [1]: inactive | inhibition [2]: inactive

Nc1nc(=O)n(-c2ccc(-c3ccccc3)cc2)cc1Cl
inhibition [1]: inactive | inhibition [2]: inactive

Nc1nc(=O)n(-c2ccccc2)cc1Cl
inhibition [1]: 57% | inhibition [2]: 43% | inhibition (Mus musculus): inactive

Nc1nc(=O)n(-c2cccc(-c3ccccc3)c2)cc1Cl
inhibition [1]: Active | inhibition [3]: inactive | inhibition (Mus musculus): Active

Nc1nc(=O)n(-c2ccccc2-c2ccccc2)cc1Cl
inhibition [1]: inactive | inhibition [2]: inactive

From ChEMBL document CHEMBL4330181, “Cytosine-Based TET Enzyme Inhibitors” (ACS Med Chem Lett, 2019)
